# In ChEMBL document CHEMBL1122679, “Beta-adrenergic blocking agents: substituted phenylalkanolamines. Effect of side-chain length on beta-blocking potency in vitro” (J Med Chem, 1984):
# Experiments:
# Cavia porcellus [1] = species: Cavia porcellus; experiment: Beta-adrenoceptor blocking potency in the isolated guinea pig heart, giving 50% inhibition of isoproterenol-induced tachycardia relative to oxprenolol; type: functional
# Cavia porcellus [2] = species: Cavia porcellus; experiment: Beta-adrenoceptor blocking potency in the isolated guinea pig heart, giving 50% inhibition of isoproterenol-induced tachycardia; type: functional
# Method in brief: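 Langendorff-perfused isolated hearts from male Pirbright guinea pigs (330-640 g), removed under urethane anesthesia (1.5 g/kg ip). Perfusion with oxygenated Krebs-Henseleit plus ascorbic acid and NaEDTA at 36 °C. Heart rate recorded continuously. After ~30 min control, DL-isoproterenol sulfate (0.005 µg/mL) was added to the perfusate. Increasing compound concentrations were then given, 10 min each, against the isoproterenol tachycardia.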
# [3] = Partition coefficient (logP); type: physicochemical; conditions: octanol/water
# Method in brief: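 Octanol/buffer partitioning. Compounds at about 10^-4 M in 0.067 M pH 7.4 phosphate buffer (octanol-saturated) were shaken with buffer-saturated 1-octanol for 1 h at 25.0 °C, then centrifuged. Concentrations in each phase were measured spectrophotometrically. The coefficient was taken as the octanol/buffer concentration ratio, done in triplicate.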
# [4] = pK value is evaluated; type: ADME; conditions: read-out: pK
# Method in brief: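 Spectrophotometric determination. Dilute solutions were circulated through a glass electrode and a 1-cm spectrophotometer cell. pKa was calculated from the pH-dependent spectra.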
# Cavia porcellus [5] = species: Cavia porcellus; experiment: Compound was evaluated for beta-adrenoceptor blocking potency in the isolated guinea pig, giving 50% inhibition of isoproterenol-induced tachycardia relative to oxprenolol; type: functional
Structure (SMILES),Relative activity (Cavia porcellus [1]),-Log concentration (Cavia porcellus [2]),logP [3],pKa [4],logP ([3]; read-out: logP),Relative activity (Cavia porcellus [5])
NC(=O)c1cc(OCCNCC(O)CCCCc2ccccc2)ccc1O (stereo unspecified),0.018,5.85 log_unit,–,–,–,–
COc1ccccc1CCCC(O)CNCCOc1ccc(O)c(C(N)=O)c1 (stereo unspecified),0.1,6.6 log_unit,–,–,–,–
C=CCOc1ccccc1OCC(O)CNC(C)C (stereo unspecified) [OXPRENOLOL],1,7.6 M l-1,0.2,9.4,–,–
Cc1ccccc1CCC(O)CNCCOc1ccc(O)c(C(N)=O)c1 (stereo unspecified),0.3,7.08 log_unit,–,–,–,–
COc1ccccc1OCC(O)CNC(C)(C)C (stereo unspecified),0.45,7.26 log_unit,–,9.8,-0.44,–
COc1ccccc1CC(O)CNCCOc1ccc(O)c(C(N)=O)c1 (stereo unspecified),0.061,6.39 log_unit,–,–,–,–
NC(=O)c1cc(OCCNCC(O)Cc2ccccc2)ccc1O (stereo unspecified),0.018,5.84 log_unit,–,–,–,–
COc1ccccc1OCC(O)CNCCOc1ccc(O)c(C(N)=O)c1 (stereo unspecified),–,8.45 log_unit,–,8.8,1.14,6.9
COc1ccc(CCC(O)CNCCOc2ccc(O)c(C(N)=O)c2)cc1 (stereo unspecified),–,6.07 log_unit,–,–,–,0.029
COc1ccccc1CCC(O)CNC(C)(C)C (stereo unspecified),0.012,5.67 log_unit,–,9.9,-0.21,–
NC(=O)c1cc(OCCNCC(O)c2ccccc2)ccc1O (stereo unspecified),0.011,5.66 log_unit,–,–,1.24,–
COc1ccccc1CCC(O)CNCCOc1ccc(O)c(C(N)=O)c1 (stereo unspecified),1.8,7.85 log_unit,–,8.9,1.56,–
NC(=O)c1cc(OCCNCC(O)CCc2ccccc2)ccc1O (stereo unspecified),0.19,6.9 log_unit,–,–,–,–
COc1ccccc1CCCCC(O)CNCCOc1ccc(O)c(C(N)=O)c1 (stereo unspecified),0.068,6.43 log_unit,–,–,–,–
COc1ccccc1C(O)CNCCOc1ccc(O)c(C(N)=O)c1 (stereo unspecified),0.33,7.12 log_unit,–,–,–,–
